Results published in ChEMBL document CHEMBL3751707, “Silicon Incorporated Morpholine Antifungals: Design, Synthesis, and Biological Evaluation” (ACS Med Chem Lett, 2015).
≈ marks a conversion by molar mass, not a printed value.

What was measured:
Candida albicans [1] = assay: Antifungal activity against Candida albicans ATCC 24433 after 24 to 36 hrs by broth microdilution method; type: functional, organism-based
Method in brief: (§1)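 CLSI broth microdilution against yeasts (M27-A3) and filamentous fungi (M38-A2). Read-outs: IC50 (concentration giving 50% growth inhibition), MIC, and MFC (minimum fungicidal concentration), all in μg/mL. Assay done twice in triplicate.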

Candida albicans [2] = assay: Antifungal activity against Candida albicans ATCC 24433 after 72 hrs by broth microdilution method; type: functional; details: ATCC 24433, 72 h; method in brief: as §1
Candida albicans [3] = assay: Antifungal activity against Candida albicans ATCC 10231 after 24 to 36 hrs by broth microdilution method; type: functional, organism-based; method in brief: as §1
Candida albicans [4] = assay: Antifungal activity against Candida albicans ATCC 10231 after 72 hrs by broth microdilution method; type: functional; details: ATCC 10231, 72 h; method in brief: as §1
Cryptococcus neoformans [5] = assay: Antifungal activity against Cryptococcus neoformans ATCC 34664 after 24 to 36 hrs by broth microdilution method; type: functional, organism-based; method in brief: as §1
Cryptococcus neoformans [6] = assay: Antifungal activity against Cryptococcus neoformans ATCC 34664 after 72 hrs by broth microdilution method; type: functional; details: ATCC 34664, 72 h; method in brief: as §1
Nakaseomyces glabratus [7] = assay: Antifungal activity against Candida glabrata NCYC 388 after 24 to 36 hrs by broth microdilution method; type: functional, organism-based; method in brief: as §1
Nakaseomyces glabratus [8] = assay: Antifungal activity against Candida glabrata NCYC 388 after 72 hrs by broth microdilution method; type: functional; details: NCYC 388, 72 h; method in brief: as §1
Candida tropicalis [9] = assay: Antifungal activity against Candida tropicalis ATCC 750 after 24 to 36 hrs by broth microdilution method; type: functional, organism-based; method in brief: as §1
Candida tropicalis [10] = assay: Antifungal activity against Candida tropicalis ATCC 750 after 72 hrs by broth microdilution method; type: functional; details: ATCC 750, 72 h; method in brief: as §1
Aspergillus niger [11] = assay: Antifungal activity against Aspergillus niger ATCC 10578 after 48 hrs by broth microdilution method; type: functional, organism-based; details: ATCC 10578, 48 h; method in brief: as §1
Aspergillus niger [12] = assay: Antifungal activity against Aspergillus niger ATCC 10578 after 72 hrs by broth microdilution method; type: functional; details: ATCC 10578, 72 h; method in brief: as §1
[13] = Toxicity in human RBC assessed as hemolysis upto 128 ug/ml; type: cell-based; details: erythrocyte
[14] = Metabolic stability in mouse liver microsomes after 30 mins by LC-MS/MS analysis; type: ADME; details: read-out: Stability
Method in brief: (§2)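 Test compounds were incubated 30 min with liver microsomes (human or mouse, per line), and values are reported as % metabolic stability after 30 min.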

[15] = Metabolic stability in human liver microsomes after 30 mins by LC-MS/MS analysis; type: ADME; details: read-out: Stability; method in brief: as §2

## CC(Cc1ccc([Si](C)(C)C)cc1)CN1CCS(=O)(=O)CC1 (stereo not drawn)
Candida albicans [1]
  MIC: ≥ 256 µg/mL
Candida albicans [2]
  MFC: ≥ 256 µg/mL
Candida albicans [3]
  MIC: ≥ 256 µg/mL
Candida albicans [4]
  MFC: ≥ 256 µg/mL
Cryptococcus neoformans [5]
  MIC: ≥ 256 µg/mL
Cryptococcus neoformans [6]
  MFC: ≥ 256 µg/mL
Nakaseomyces glabratus [7]
  MIC: ≥ 256 µg/mL
Nakaseomyces glabratus [8]
  MFC: ≥ 256 µg/mL
Candida tropicalis [9]
  MIC: ≥ 256 µg/mL
Candida tropicalis [10]
  MFC: ≥ 256 µg/mL
Aspergillus niger [11]
  MIC: ≥ 256 µg/mL
Aspergillus niger [12]
  MFC: ≥ 256 µg/mL

## CC(Cc1ccc(C(C)(C)C)cc1)CN1C[C@@H](C)O[C@@H](C)C1 (stereo partly drawn) [FENPROPIMORPH]
Candida albicans [1]
  IC50: 0.21 µg/mL (≈ 0.692 µM)
  MIC: 0.5 µg/mL (≈ 1.65 µM)
Candida albicans [2]
  MFC: 4 µg/mL (≈ 13.2 µM)
Candida albicans [3]
  IC50: 0.833 µg/mL (≈ 2.74 µM)
  MIC: 2 µg/mL (≈ 6.59 µM)
Candida albicans [4]
  MFC: 2 µg/mL (≈ 6.59 µM)
Cryptococcus neoformans [5]
  IC50: 0.25 µg/mL (≈ 0.824 µM)
  MIC: 1 µg/mL (≈ 3.3 µM)
Cryptococcus neoformans [6]
  MFC: 64 µg/mL (≈ 211 µM)
Nakaseomyces glabratus [7]
  IC50: 0.25 µg/mL (≈ 0.824 µM)
  MIC: 1 µg/mL (≈ 3.3 µM)
Nakaseomyces glabratus [8]
  MFC: 128 µg/mL (≈ 422 µM)
Candida tropicalis [9]
  IC50: 0.125 µg/mL (≈ 0.412 µM)
  MIC: 2 µg/mL (≈ 6.59 µM)
Candida tropicalis [10]
  MFC: > 256 µg/mL
Aspergillus niger [11]
  IC50: 1 µg/mL (≈ 3.3 µM)
  MIC: 4 µg/mL (≈ 13.2 µM)
Aspergillus niger [12]
  MFC: > 256 µg/mL
[13]
  Activity: Non-toxic

## OC(Cn1cncn1)(Cn1cncn1)c1ccc(F)cc1F [FLUCONAZOLE]
Candida albicans [1]
  IC50: 0.73 µg/mL (≈ 2.38 µM)
  MIC: 2 µg/mL (≈ 6.53 µM)
Candida albicans [2]
  MFC: 4 µg/mL (≈ 13.1 µM)
Candida albicans [3]
  IC50: 4.21 µg/mL (≈ 13.7 µM)
  MIC: 8 µg/mL (≈ 26.1 µM)
Candida albicans [4]
  MFC: 16 µg/mL (≈ 52.2 µM)
Cryptococcus neoformans [5]
  IC50: 4.6 µg/mL (≈ 15 µM)
  MIC: 32 µg/mL (≈ 104 µM)
Cryptococcus neoformans [6]
  MFC: > 256 µg/mL
Nakaseomyces glabratus [7]
  IC50: 16 µg/mL (≈ 52.2 µM)
  MIC: 128 µg/mL (≈ 418 µM)
Nakaseomyces glabratus [8]
  MFC: > 256 µg/mL
Candida tropicalis [9]
  IC50: 64 µg/mL (≈ 209 µM)
  MIC: > 256 µg/mL
Candida tropicalis [10]
  MFC: > 256 µg/mL
Aspergillus niger [11]
  IC50: > 256 µg/mL
  MIC: > 256 µg/mL
Aspergillus niger [12]
  MFC: > 256 µg/mL

## CC(Cc1ccc([Si](C)(C)C)cc1)CN1CCSCC1 (stereo not drawn)
Candida albicans [1]
  IC50: 0.245 µg/mL (≈ 0.797 µM)
  MIC: 1 µg/mL (≈ 3.25 µM)
Candida albicans [2]
  MFC: 8 µg/mL (≈ 26 µM)
Candida albicans [3]
  IC50: 0.5 µg/mL (≈ 1.63 µM)
  MIC: 1 µg/mL (≈ 3.25 µM)
Candida albicans [4]
  MFC: 2 µg/mL (≈ 6.5 µM)
Cryptococcus neoformans [5]
  IC50: 0.8 µg/mL (≈ 2.6 µM)
  MIC: 2 µg/mL (≈ 6.5 µM)
Cryptococcus neoformans [6]
  MFC: 64 µg/mL (≈ 208 µM)
Nakaseomyces glabratus [7]
  IC50: 0.25 µg/mL (≈ 0.813 µM)
  MIC: 0.5 µg/mL (≈ 1.63 µM)
Nakaseomyces glabratus [8]
  MFC: 8 µg/mL (≈ 26 µM)
Candida tropicalis [9]
  IC50: 0.25 µg/mL (≈ 0.813 µM)
  MIC: 2 µg/mL (≈ 6.5 µM)
Candida tropicalis [10]
  MFC: > 256 µg/mL
Aspergillus niger [11]
  IC50: 1 µg/mL (≈ 3.25 µM)
  MIC: 2 µg/mL (≈ 6.5 µM)
Aspergillus niger [12]
  MFC: > 256 µg/mL
[13]
  Activity: Non-toxic

## CCN(CC)CC(C)Cc1ccc([Si](C)(C)C)cc1 (stereo not drawn)
Candida albicans [1]
  IC50: 3.75 µg/mL (≈ 13.5 µM)
  MIC: 8 µg/mL (≈ 28.8 µM)
Candida albicans [2]
  MFC: 32 µg/mL (≈ 115 µM)
Candida albicans [3]
  IC50: 0.57 µg/mL (≈ 2.05 µM)
  MIC: 2 µg/mL (≈ 7.21 µM)
Candida albicans [4]
  MFC: 4 µg/mL (≈ 14.4 µM)
Cryptococcus neoformans [5]
  IC50: 1.5 µg/mL (≈ 5.4 µM)
  MIC: 4 µg/mL (≈ 14.4 µM)
Cryptococcus neoformans [6]
  MFC: 32 µg/mL (≈ 115 µM)
Nakaseomyces glabratus [7]
  IC50: 1.85 µg/mL (≈ 6.67 µM)
  MIC: 4 µg/mL (≈ 14.4 µM)
Nakaseomyces glabratus [8]
  MFC: > 256 µg/mL
Candida tropicalis [9]
  IC50: 4.85 µg/mL (≈ 17.5 µM)
  MIC: 16 µg/mL (≈ 57.7 µM)
Candida tropicalis [10]
  MFC: 256 µg/mL (≈ 922 µM)
Aspergillus niger [11]
  IC50: 64 µg/mL (≈ 231 µM)
  MIC: 256 µg/mL (≈ 922 µM)
Aspergillus niger [12]
  MFC: > 256 µg/mL

## CC(Cc1ccc([Si](C)(C)C)cc1)CN1CCCC1 (stereo not drawn)
Candida albicans [1]
  IC50: 0.97 µg/mL (≈ 3.52 µM)
  MIC: 2 µg/mL (≈ 7.26 µM)
Candida albicans [2]
  MFC: 8 µg/mL (≈ 29 µM)
Candida albicans [3]
  IC50: 0.31 µg/mL (≈ 1.13 µM)
  MIC: 0.5 µg/mL (≈ 1.81 µM)
Candida albicans [4]
  MFC: 2 µg/mL (≈ 7.26 µM)
Cryptococcus neoformans [5]
  IC50: 0.25 µg/mL (≈ 0.907 µM)
  MIC: 1 µg/mL (≈ 3.63 µM)
Cryptococcus neoformans [6]
  MFC: 4 µg/mL (≈ 14.5 µM)
Nakaseomyces glabratus [7]
  IC50: 0.319 µg/mL (≈ 1.16 µM)
  MIC: 1 µg/mL (≈ 3.63 µM)
Nakaseomyces glabratus [8]
  MFC: 32 µg/mL (≈ 116 µM)
Candida tropicalis [9]
  IC50: 2.76 µg/mL (≈ 10 µM)
  MIC: 16 µg/mL (≈ 58.1 µM)
Candida tropicalis [10]
  MFC: 128 µg/mL (≈ 465 µM)
Aspergillus niger [11]
  IC50: 50.1 µg/mL (≈ 182 µM)
  MIC: 64 µg/mL (≈ 232 µM)
Aspergillus niger [12]
  MFC: 256 µg/mL (≈ 929 µM)

## CC(Cc1ccc(C(C)(C)C)cc1)CN1CC[Si](C)(C)CC1 (stereo not drawn)
Candida albicans [1]
  IC50: 1.85 µg/mL (≈ 5.83 µM)
  MIC: 4 µg/mL (≈ 12.6 µM)
Candida albicans [2]
  MFC: 8 µg/mL (≈ 25.2 µM)
Candida albicans [3]
  IC50: 0.31 µg/mL (≈ 0.976 µM)
  MIC: 0.5 µg/mL (≈ 1.57 µM)
Candida albicans [4]
  MFC: 0.5 µg/mL (≈ 1.57 µM)
Cryptococcus neoformans [5]
  IC50: 0.875 µg/mL (≈ 2.76 µM)
  MIC: 2 µg/mL (≈ 6.3 µM)
Cryptococcus neoformans [6]
  MFC: 4 µg/mL (≈ 12.6 µM)
Nakaseomyces glabratus [7]
  IC50: 1.52 µg/mL (≈ 4.79 µM)
  MIC: 4 µg/mL (≈ 12.6 µM)
Nakaseomyces glabratus [8]
  MFC: 8 µg/mL (≈ 25.2 µM)
Candida tropicalis [9]
  IC50: 16 µg/mL (≈ 50.4 µM)
  MIC: 64 µg/mL (≈ 202 µM)
Candida tropicalis [10]
  MFC: 64 µg/mL (≈ 202 µM)
Aspergillus niger [11]
  IC50: 13.8 µg/mL (≈ 43.5 µM)
  MIC: 32 µg/mL (≈ 101 µM)
Aspergillus niger [12]
  MFC: 64 µg/mL (≈ 202 µM)
[13]
  Activity: Non-toxic

## CC(Cc1ccc([Si](C)(C)C)cc1)CN1CCOCC1 (stereo not drawn)
Candida albicans [1]
  IC50: 0.74 µg/mL (≈ 2.54 µM)
  MIC: 1 µg/mL (≈ 3.43 µM)
Candida albicans [2]
  MFC: 8 µg/mL (≈ 27.4 µM)
Candida albicans [3]
  IC50: 0.26 µg/mL (≈ 0.892 µM)
  MIC: 0.5 µg/mL (≈ 1.72 µM)
Candida albicans [4]
  MFC: 8 µg/mL (≈ 27.4 µM)
Cryptococcus neoformans [5]
  IC50: 0.125 µg/mL (≈ 0.429 µM)
  MIC: 0.5 µg/mL (≈ 1.72 µM)
Cryptococcus neoformans [6]
  MFC: 2 µg/mL (≈ 6.86 µM)
Nakaseomyces glabratus [7]
  IC50: 0.144 µg/mL (≈ 0.494 µM)
  MIC: 0.5 µg/mL (≈ 1.72 µM)
Nakaseomyces glabratus [8]
  MFC: 16 µg/mL (≈ 54.9 µM)
Candida tropicalis [9]
  IC50: 0.5 µg/mL (≈ 1.72 µM)
  MIC: 8 µg/mL (≈ 27.4 µM)
Candida tropicalis [10]
  MFC: 16 µg/mL (≈ 54.9 µM)
Aspergillus niger [11]
  IC50: 106 µg/mL (≈ 363 µM)
  MIC: 128 µg/mL (≈ 439 µM)
Aspergillus niger [12]
  MFC: > 256 µg/mL
[14]
  remaining at 0.5 h: 5.1%
[15]
  remaining at 0.5 h: 26%
